Source: ChEMBL document CHEMBL4513216, “Probing the Open Global Health Chemical Diversity Library for Multistage-Active Starting Points for Next-Generation Antimalarials” (ACS Infect Dis, 2020)

Assay: Toxicity liver stage against HepG2, at 10uM
Format: cell-based
Parameters: test concentration 10 uM, cell line HepG2-A16-CD81EGFP
Details: human, HepG2-A16-CD81EGFP cells; read-out: INHIBITION
Procedure, shortened: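 Uninfected HepG2-A16-CD81EGFP cells, 3 × 10^3 per well, 1536-well, plated on prespotted compound at 10 μM final, parasite-free screening media added to match infected plates; puromycin 10 μM positive, DMSO 0.5% negative; run in parallel with 48 h PbLuc assay at 37 °C, 5% CO2; viability by CellTiter-Glo luminescence, normalized to controls.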

SMILES: CCNC(=O)CN1CCN(c2ccnc3c(F)ccc(F)c23)CC1
- cytotoxicity at 10 µM: 11.7%

SMILES: NC(=O)c1ccc(C(=O)N2CCCC(n3ccnc3)C2)s1 (stereo not drawn)
- cytotoxicity at 10 µM: -20.5%

SMILES: O=C(CN1CCOC(c2ccc(Cl)c(Cl)c2)C1)NCc1ccco1 (stereo not drawn)
- cytotoxicity at 10 µM: -7.31%

SMILES: Cc1nc(C2CCCN2C(=O)COCCOc2ccccc2)no1 (stereo not drawn)
- cytotoxicity at 10 µM: -5.82%

SMILES: CN(C)C(=O)[C@]12CCCN(CC3CC3)C[C@H]1CN(c1ccccn1)C2
- cytotoxicity at 10 µM: 3.68%

SMILES: Cc1nc(CN2CCCC(NCc3ccc4c(c3)CCO4)C2)no1 (stereo not drawn)
- cytotoxicity at 10 µM: -3.61%

SMILES: COCC(=O)N1CC(c2csc(NC(C)=O)n2)C1
- cytotoxicity at 10 µM: -8.8%

SMILES: Cc1csc2c(N3CCNC(C(=O)N4CCCC4)C3)ncnc12 (stereo not drawn)
- cytotoxicity at 10 µM: -5.6%

SMILES: O=C(NCCN1CCOCC1)c1cc2c(s1)CCN2Cc1cccnc1
- cytotoxicity at 10 µM: -7.98%

SMILES: Cc1ccccc1-n1cc(CNC(=O)CC2C(=O)NCCN2C)cn1 (stereo not drawn)
- cytotoxicity at 10 µM: 2.4%

SMILES: CCC(=O)NCc1cc(Br)c(OC)c(OC)c1
- cytotoxicity at 10 µM: -0.0582%

SMILES: O=C(CC1CC1)N[C@@H]1CN(Cc2ccc(F)cc2)C[C@@H]2CCCO[C@@H]21
- cytotoxicity at 10 µM: 14.9%

SMILES: CN(CCc1ccccn1)C(=O)c1ccccc1F
- cytotoxicity at 10 µM: -10.5%

SMILES: Cc1cc(-c2ccncc2)ccc1OCC(N)=O
- cytotoxicity at 10 µM: 18.1%

SMILES: CN(Cc1cnn(C)c1)CC1CCCN1c1cccnn1 (stereo not drawn)
- cytotoxicity at 10 µM: -1.07%

SMILES: CC(C)Oc1ccc(CNC(=O)NCC(C)(C)C(N)=O)cc1F
- cytotoxicity at 10 µM: -24.8%

SMILES: CN1CCN([C@@H]2CCN(C3CCOC3)[C@H]2Cc2cnn(C)c2)CC1 (stereo partly drawn)
- cytotoxicity at 10 µM: 6.28%

SMILES: c1ccc(-c2nc(CNC3CCc4ncnn4C3)cs2)cc1 (stereo not drawn)
- cytotoxicity at 10 µM: -6.19%

SMILES: CCCn1cc(Cl)c(C(=O)N2C[C@@H](O)[C@H](NC(C)=O)C2)n1
- cytotoxicity at 10 µM: -0.255%

SMILES: CCN(CC)C(=O)c1nnn(Cc2ccccc2)c1OC
- cytotoxicity at 10 µM: 10.3%

SMILES: Cc1ncc2c(n1)CCN(Cc1nc(Cc3ccccc3)no1)C2
- cytotoxicity at 10 µM: 0.414%

SMILES: CNc1cncc(C2CCCN2C(=O)CCn2ccnc2C(C)C)n1 (stereo not drawn)
- cytotoxicity at 10 µM: 3.36%

SMILES: CC(C)NC(=O)c1nc(Cn2c(C(F)F)nc3ccccc32)no1
- cytotoxicity at 10 µM: 9.34%

SMILES: Cc1cc(C)n(C2CN(CC(O)c3ccc(C(F)(F)F)cc3)C2)n1 (stereo not drawn)
- cytotoxicity at 10 µM: -5.94%

SMILES: CC(C)(C)c1nnc(CN2CCN(CC(O)c3ccccc3)CC2)o1 (stereo not drawn)
- cytotoxicity at 10 µM: -12.8%

SMILES: CC(C)c1ccc(C(O)Cn2c(=O)c(C#N)cn(C3CC3)c2=O)cc1 (stereo not drawn)
- cytotoxicity at 10 µM: -11.5%

SMILES: CC(=O)N1CCCN(C(=O)NCCCN(C)S(C)(=O)=O)CC1
- cytotoxicity at 10 µM: -2.44%

SMILES: Cn1cc(CN2CC[C@@H]3O[C@H](C(=O)N4CCOCC4)C[C@@H]32)cn1
- cytotoxicity at 10 µM: -8.08%

SMILES: CCC(=O)N1CCCC1c1csc(Nc2cnccn2)n1 (stereo not drawn)
- cytotoxicity at 10 µM: -2.8%

SMILES: CCOc1ccc(CC(=O)N(CCC(=O)OC)CC2CCCO2)cc1 (stereo not drawn)
- cytotoxicity at 10 µM: 5.04%

SMILES: Cc1nn(C)c2nc(N3CCC(C(O)Cc4ccccc4)CC3)sc12 (stereo not drawn)
- cytotoxicity at 10 µM: 28.2%

SMILES: Cc1ncnc2c1CCN(C(=O)c1cccn1C)CC2
- cytotoxicity at 10 µM: -75.1%

SMILES: CNc1cc(N2CCCC2CNCc2ccc(Cl)o2)ncn1 (stereo not drawn)
- cytotoxicity at 10 µM: -11.6%

SMILES: CCc1nc(CS(=O)(=O)Cc2noc(C3CC3)n2)cs1
- cytotoxicity at 10 µM: -7.38%

SMILES: O=C(NC1CC1)N(CCc1ccccc1)C1CCOC1 (stereo not drawn)
- cytotoxicity at 10 µM: -1.41%

SMILES: Cc1ccc2c(c1)OC(C)(C)CC2NC(=O)C1CCN(S(C)(=O)=O)CC1 (stereo not drawn)
- cytotoxicity at 10 µM: 1.93%

SMILES: CSc1cccc(CN(C)C(=O)CN2CCN(c3ncccn3)CC2)c1
- cytotoxicity at 10 µM: 4.64%

SMILES: N#Cc1cccc(C(=O)N2CCC(Nc3cccnn3)CC2)c1
- cytotoxicity at 10 µM: -5.17%

SMILES: O=C(C1CCC1)N1CC[C@@H]2CN(Cc3cccnc3)S(=O)(=O)[C@@H]2CC1
- cytotoxicity at 10 µM: -109%

SMILES: Cc1c[nH]nc1C1CCN(C(=O)CC2CCCC2)C1 (stereo not drawn)
- cytotoxicity at 10 µM: -4.15%

SMILES: COc1cccc2c1OCCCN(Cc1ncccc1C(=O)O)C2
- cytotoxicity at 10 µM: 4.12%

SMILES: O=C(CN1CC(n2cccn2)C1)NCCCc1ccccc1
- cytotoxicity at 10 µM: -9.51%

SMILES: c1cn(Cc2nnc(C3CCN(C4CCOCC4)CC3)n2C2CC2)cn1
- cytotoxicity at 10 µM: 0.442%

SMILES: CC(=O)N1CCCC1c1nnn2cc(-c3ccncc3)ccc12 (stereo not drawn)
- cytotoxicity at 10 µM: 7.28%

SMILES: COCCC1COC2(CCN(C(=O)c3ccsc3)CC2)C1 (stereo not drawn)
- cytotoxicity at 10 µM: -71.2%

SMILES: Cc1ccc(C(=O)N2CCCC(n3cccn3)C2)cc1S(C)(=O)=O (stereo not drawn)
- cytotoxicity at 10 µM: -4.63%

SMILES: CCC(OC)C(=O)NCc1cc2n(n1)CCCN(C1CCCCC1)C2 (stereo not drawn)
- cytotoxicity at 10 µM: 5.3%

SMILES: CNC(=O)CN1C(=O)CCC12CCCN(CCc1ccccc1)C2 (stereo not drawn)
- cytotoxicity at 10 µM: 1.35%

SMILES: CCn1cc(NC(=O)NC(CO)Cc2c[nH]c3ccccc23)cn1 (stereo not drawn)
- cytotoxicity at 10 µM: -7.03%

SMILES: Cc1cnn(CCC(=O)N2CCCN(c3nc(C)cs3)CC2)c1
- cytotoxicity at 10 µM: -4.05%

SMILES: Cc1cc(-c2ccc(=O)n(CCNC(=O)C3CC3)n2)c(C)o1
- cytotoxicity at 10 µM: -10.2%

SMILES: COc1ccc(OC)c(C2CCN(C3CCN(C(C)=O)CC3)C2)c1 (stereo not drawn)
- cytotoxicity at 10 µM: -3.2%

SMILES: CC1(C)Cc2nc(C(C)(C)C)ncc2C(NC(=O)C2(N)CC2)C1 (stereo not drawn)
- cytotoxicity at 10 µM: -2.49%

SMILES: CCOCCN(C)C(c1cccnc1)c1ccc(F)cc1F (stereo not drawn)
- cytotoxicity at 10 µM: 5.64%

SMILES: CN1CCN(c2cc(CNC(=O)c3cnccn3)ccn2)CC1
- cytotoxicity at 10 µM: -8.92%

SMILES: Cc1nc(C2CCCN2C(=O)CCCOc2cccc(F)c2)no1 (stereo not drawn)
- cytotoxicity at 10 µM: 5.09%

SMILES: NCc1n[nH]c(=O)n1-c1ccccc1Oc1ccccc1
- cytotoxicity at 10 µM: -5.04%

SMILES: CCn1cc(-n2cc3nc(N)[nH]cc-3c2=O)cn1
- cytotoxicity at 10 µM: 3.15%

SMILES: COCCN(Cc1ccccc1Cl)c1nc(CCN)nc2ccccc12
- cytotoxicity at 10 µM: 12.9%

SMILES: CC(C)c1nc2n(n1)CC(NCc1cc3ccccc3o1)CC2 (stereo not drawn)
- cytotoxicity at 10 µM: -3.61%

SMILES: CC(C)(C)CCNC(=O)c1ccc(Cl)c(NS(C)(=O)=O)c1
- cytotoxicity at 10 µM: -3.85%

SMILES: CC(CNC1CCN(c2ccccn2)CC1)Oc1ccc(F)cc1 (stereo not drawn)
- cytotoxicity at 10 µM: 7.43%

SMILES: CC(CC(=O)NS(C)(=O)=O)C1CCCCC1 (stereo not drawn)
- cytotoxicity at 10 µM: -13.5%

SMILES: CSCC(=O)N1C[C@@H]2CC[C@H]1CN(Cc1ccccc1)C2
- cytotoxicity at 10 µM: -14.9%

SMILES: Cc1nc2n(n1)CC(NCC(=O)NCCC1=CCCCC1)CC2 (stereo not drawn)
- cytotoxicity at 10 µM: -9.36%

SMILES: CC(=O)N1CCOC(c2c(C(=O)NCCN(C)C)sc3ccccc23)C1 (stereo not drawn)
- cytotoxicity at 10 µM: -1.19%

SMILES: COC(=O)c1cccc2nc([C@H]3CCN(Cc4ccccc4C)C3)oc12
- cytotoxicity at 10 µM: 8.36%

SMILES: O=C(CC1CN(Cc2ccccc2)CCO1)NCCN1CCOCC1 (stereo not drawn)
- cytotoxicity at 10 µM: 6.67%

SMILES: Cn1ccnc1-c1cccc(NC(=O)NCCCN2CCOCC2)c1
- cytotoxicity at 10 µM: -5.01%

SMILES: COc1ccc(CN2CCOC3(CCCN(c4cnccn4)C3)C2)cc1 (stereo not drawn)
- cytotoxicity at 10 µM: 10.5%

SMILES: CC(C)c1cc(C(=O)N2CCOC3(CCNCC3)C2)no1
- cytotoxicity at 10 µM: 3.65%

SMILES: O=S(=O)(c1ccccc1)N1CCCC(c2nccs2)C1 (stereo not drawn)
- cytotoxicity at 10 µM: -23.4%

SMILES: CN1CCC(c2cccc(Cc3ccc(F)cc3)n2)CC1
- cytotoxicity at 10 µM: -3.45%

SMILES: Cc1ccc(NC2COC3(CCN(Cc4ccn(C)n4)CC3)C2)nn1 (stereo not drawn)
- cytotoxicity at 10 µM: -1.68%

SMILES: COc1ccc(CNc2nncs2)cc1F
- cytotoxicity at 10 µM: -4.23%

SMILES: CC(C)n1cnc2c1C(C(=O)N1CCOCC1)N(CC1CC1)CC2 (stereo not drawn)
- cytotoxicity at 10 µM: 7.98%

SMILES: O=C(C1=CCCCC1)N1CCC2(CC1)COC(COc1ccccn1)C2 (stereo not drawn)
- cytotoxicity at 10 µM: -1.88%

SMILES: CCN(CC1CN(Cc2nccn2CC)CCO1)c1cccnn1 (stereo not drawn)
- cytotoxicity at 10 µM: -0.31%

SMILES: CC(C)(C(=O)NCC(=O)NCc1ccccc1)c1ccccc1F
- cytotoxicity at 10 µM: 4.63%

SMILES: c1cc2nccc(CC3CCCN(C4CCOCC4)CC3)c2cn1 (stereo not drawn)
- cytotoxicity at 10 µM: -8.24%

SMILES: O=C(CN1CCCC1c1noc(C2CC2)n1)NCCc1ccsc1 (stereo not drawn)
- cytotoxicity at 10 µM: 2.82%

SMILES: Cn1c(C2CC2)nc2c1CCN(Cc1nc(-c3ccsc3)no1)C2
- cytotoxicity at 10 µM: 8.73%

SMILES: CC1COC2(CCN(C(=O)Cc3ccncc3)CC2)C1 (stereo not drawn)
- cytotoxicity at 10 µM: -105%
